Data taken from ChEMBL document CHEMBL1629590, “Variety of antiprion compounds discovered through an in silico screen based on cellular-form prion protein structure: Correlation between antiprion activity and binding affinity” (Antimicrob Agents Chemother, 2009).

Assays:
[1] = target: Major prion protein (Mus musculus) (UniProt P04925); test: Antiprion activity against mouse recombinant PrP expressed in Fukuoka-1 stain infected mouse GT1-7 cells assessed as remaining PrP-res level at 10 uM after 72 hrs by Western blotting relative to control; format: cell-based
Major prion protein (Mus musculus), sequence (P04925 whole entry): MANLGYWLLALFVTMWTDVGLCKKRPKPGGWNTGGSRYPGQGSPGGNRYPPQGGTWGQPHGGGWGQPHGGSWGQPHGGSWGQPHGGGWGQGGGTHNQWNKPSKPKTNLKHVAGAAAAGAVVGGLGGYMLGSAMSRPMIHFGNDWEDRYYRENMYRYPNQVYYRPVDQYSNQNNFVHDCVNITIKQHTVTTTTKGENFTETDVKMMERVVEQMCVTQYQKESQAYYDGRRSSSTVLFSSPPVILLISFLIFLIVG
How it was run: (§1)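 GT+FK cells (GT1-7 neuronal line persistently infected with Fukuoka-1 agent) in DMEM/10% FBS, 37°C, 5% CO2; 1.5 × 10⁵ cells/well, dosed 15 h after plating with compound from fresh 10 mM DMSO stock (vehicle 0.1%) for 72 h. Lysates in Triton X-100/deoxycholate buffer adjusted to 2 mg/ml protein; PrP^Sc by Western blot with M-20 antibody, densitometry versus solvent control; effective if <70% of control; ≥2 independent experiments.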

[2] = target: Major prion protein (Mus musculus) (UniProt P04925); test: Antiprion activity against mouse recombinant PrP expressed in Fukuoka-1 stain infected mouse GT1-7 cells at 10 uM after 72 hrs by Western blotting; format: cell-based; how it was run: as §1
[3] = target: Major prion protein (Mus musculus, UniProt P04925); test: Binding affinity to mouse recombinant PrP (121-231) after 10 mins by surface plasmon resonance assay
Major prion protein, sequence (P04925 whole entry): as above
How it was run: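 Recombinant mouse PrP(121-231) immobilized on CM5 chip; compounds at various concentrations injected in HEPES-buffered saline (pH 7.4) with 0.1% P20 and 5% DMSO, 1 min at 30 μl/min, then buffer alone for 10 min. Blank-chip corrected; Kd fitted from concentration dependence of sensorgram response.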

[4] = Solubility of the compound; format: physicochemical

In the case of `Cc1cccc(NC(=O)N2CCCC2C(=O)NC2CCCC2)c1` (stereo not drawn), the Activity [1] is reported as 63.2%.
In the case of `CCCCNc1nc2ccccc2n1CC(=O)N1CCc2ccccc21`, the Activity [1] is reported as 37.3%, the Activity [2] is reported as under 70% and the Kd ([3]; read-out: Kd) is reported as 20 µM.
With `O=C1c2cccc3cccc(c23)N1CC(=O)N1CC2CCC1C2` (stereo not drawn) the Activity [1] was 65%.
`O=C(COC(=O)c1c2c(nc3ccccc13)CCC2)NC1CCCC1` gave an Activity [1] of 62.9%.
`O=C(CCc1nc2ccccc2c(=O)[nH]1)NC1CCCc2ccccc21` (stereo not drawn) gave an Activity [1] of 65%.
`O=C(Cc1coc2cc3c(cc12)CCC3)N1CCc2ccccc21` showed an Activity [1] of 63.7%.
For `CC(=O)N(Cc1ccccc1)Cc1cc2cccc(C)c2n2nnnc12`, the Kd [3] was “Not Active”.
Compound `O=C(Cc1c[nH]c2ccccc12)NC1CCc2ccccc2C1` (stereo not drawn) has an Activity [1] of 55.3% and a Kd ([3]; read-out: Kd) of 48.6 µM.
Compound `O=C(CN1C(=O)COc2ccccc21)N1CCCc2ccccc21` has an Activity [1] of 57.5%.
`Cc1ccc2c(c1)c1c(n2CC(O)CN2CCCCC2)C(=O)CCC1` (stereo not drawn) gave an Activity [1] of 51.3%.
For `C=CCNC(=O)NC(=O)CSc1nc2ccccc2n1CC(C)C`, the Kd [3] was “Not Active”.
`CC1CCCCN1CC(=O)Nc1sc2c(c1C#N)CCCCC2` (stereo not drawn) gave an Activity [1] of 58.8% and a Kd ([3]; read-out: Kd) of 21.9 µM.
Compound `CCC(C)C(NC(=O)c1ccccc1)C(=O)N1CCc2ccccc21` (stereo not drawn) has an Activity [1] of 36.8%, an Activity [2] of under 70% and a Kd ([3]; read-out: Kd) of 51.2 µM.
`Cc1cccc2cc(C#N)c(N3CCCN(C(=O)C4CCC4)CC3)nc12` gave an Activity [1] of 50.6%.
Work on `CC1CCCCC1NC(=O)COc1ncnc2sc3c(c12)CCC3` (stereo not drawn) yielded an Activity [1] of 68.8%.
In the case of `CC1Cc2ccccc2N1C(=O)COc1ncnc2sccc12` (stereo not drawn), the Activity [1] is reported as 67.4%.
`O=C(CN1C(=O)NC2(CCCc3ccccc32)C1=O)N1CCCCC1` (stereo not drawn) gave an Activity [1] of 67.1%.
Compound `O=C(CSc1nc2ccccc2[nH]1)NC1CCCc2ccccc21` (stereo not drawn) has an Activity [1] of 64.9%.
With `O=C(NCc1ccccn1)C1CC2c3ccccc3C1c1ccccc12` (stereo not drawn) the Activity [1] was 54.7% and the solubility [4] was “Insoluble”.
Compound `Cc1ccc(NC(=O)CN2C(=O)NC3(CCc4ccccc43)C2=O)cc1` (stereo not drawn) has an Activity [1] of 150%.
Compound `Cc1cc2cc3c(cc2nc1SCCN1CCCCC1)OCCO3` has an Activity [1] of 47.4%, an Activity [2] of under 70% and a Kd ([3]; read-out: Kd) of 50.8 µM.
Compound `Cc1cccc2cc3c(N)c(C(=O)NC4CCCC4)sc3nc12` has an Activity [1] of 41.9%, an Activity [2] of under 70% and a Kd ([3]; read-out: Kd) of 86.1 µM.
With `CN1/C(=C/C(=O)Nc2cccs2)c2ccccc2CC1(C)C` the Activity [1] was 57.4%.
`O=C(COc1ncnc2ccccc12)NC1CCCc2ccccc21` (stereo not drawn) showed an Activity [1] of 53%.
For `CCCc1nc2ccccc2n1CC(=O)N1CCCc2ccccc21`, the Activity [1] was 67.2%.
With `N#Cc1c(NC(=O)c2cc3c(s2)CCCC3)sc2c1CCCC2` the Activity [1] was 66.9%.
In the case of `O=C(CSc1ncnc2sc3c(c12)CCC3)NCC1CCCO1` (stereo not drawn), the Kd [3] is reported as “Not Active”.
